From PubChem
Env fusion inh = inhibitors of HIV Env-mediated cell fusion. inhibition, % at 12.3 µM. 360,000 tested, 1.1% active. AID 651610. HeLa-JRFL Env/CEM21 cell fusion, luciferase;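 active = mean replicate inhibition score of at least 50 and every replicate individually at or above 50; inconclusive = only one of the two criteria met; inactive = mean below 50 and not all replicates reaching 50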;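 note: 0% = plate neutral controls and 100% = maraviroc near 300 nM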
PAX8 reporter = PAX8 transcriptional activity inhibition; inhibition, % at 12.6 µM; RMG-I TPO-luciferase reporter, SteadyGlo, 24 h; 360,000 tested, 1.2% active;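 active = mean replicate inhibition at least 60% with every replicate also reaching 60%; inconclusive = only one of the two criteria is met; inactive = mean below 60% and not all replicates reaching 60%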;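 note: luciferase light reporting Pax8 driven TPO promoter activity; plate controls were median of neutral control wells for no effect and mitoxantrone controls for full effect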
Arrestin-AP2 inh = inhibitors of human beta-arrestin and AP2 interaction; inhibition, % at 10 µM; 340,000 tested, 0.31% active; FITC-arrestin peptide / GST-AP2 beads, flow cytometry; AP2 beta2 appendage carries R879A mutation;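 active = inhibition above a set limit, near 3 SD of compounds lacking own fluorescence, cut at about 54% in these data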;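 note: plate controls were DMSO wells for no effect and 5 µM unlabelled arrestin peptide for full effect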
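System: GST-AP2 R879A glutathione beads | Also added: FITC-arrestin peptide, 50 nM | Times: 12 min plus 1 h, RT | Signal: Bead flow cytometry, FITC channel | Buffer or medium: PBS with 0.05% Tween 20 and 0.1% BSA | Read-out basis: Percent drop in bead-associated FITC signal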
PfHsp90 set2 = inhibits growth of yeast expressing Plasmodium falciparum Hsp90. S. cerevisiae expressing PfHsp90, BacTiter-Glo ATP, 48 h; yeast lacking PDR1 and PDR3 efflux regulators. 310,000 tested, 0.32% active. inhibition, % at 9.4 µM;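 active = every replicate shows inhibition above about 80%, whatever the replicate mean, limit read from the data; inconclusive = mean inhibition reaches the set limit but some replicate falls short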;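 note: 0% = DMSO neutral controls and 100% = 20 µM radicicol positive controls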
Glyco luc inh = N-linked glycosylation inhibition; D54 ERlucT glycosylation luciferase reporter, 24 h; percent of 100 nM tunicamycin response; reporter increase, % at 12.5 µM; 360,000 tested, 0.23% active;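 active = mean luciferase reporter signal, scaled so untreated is 0 and the glycosylation-blocking control 100, at or above a set limit in every replicate; inconclusive = mean reaches the limit but not every replicate does; inactive = mean below the limit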;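 note: luciferase carries N-glycosylation sites so blocking glycosylation raises the light; 0% = median of neutral control wells and 100% = median of 100 nM tunicamycin wells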
Rtt109 HAT inh = inhibitors of Candida albicans Rtt109/Vps75 histone acetyltransferase. inhibition, % at 34.9 µM. purified Rtt109/Vps75, ThioGlo CoA-SH fluorescence, 4 h. AID 540336. 330,000 tested, 0.16% active;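 active = inhibition of at least 50% in every replicate; inconclusive = best replicate reaches 50% inhibition but some replicates fall short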
Target sequence (Q5AAJ8 whole entry, looked up): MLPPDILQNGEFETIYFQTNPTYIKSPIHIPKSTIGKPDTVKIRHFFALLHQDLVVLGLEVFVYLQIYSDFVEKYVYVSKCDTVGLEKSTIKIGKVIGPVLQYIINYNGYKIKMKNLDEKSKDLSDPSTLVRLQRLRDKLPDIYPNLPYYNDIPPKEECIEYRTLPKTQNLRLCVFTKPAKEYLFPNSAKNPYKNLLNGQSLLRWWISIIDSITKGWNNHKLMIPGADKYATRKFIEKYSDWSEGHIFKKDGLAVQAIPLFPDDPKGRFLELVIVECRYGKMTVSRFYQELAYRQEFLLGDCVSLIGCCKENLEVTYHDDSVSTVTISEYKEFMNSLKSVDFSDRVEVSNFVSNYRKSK
The depositor's hits bear a star; ? = inconclusive; · = no result given; [ ] = another dose, or the depositor's remark. In the library only some 2.3% were active in any assay of this set; here they are far more common.

SMILES	Env fusion inh	PAX8 reporter	Arrestin-AP2 inh	PfHsp90 set2	Glyco luc inh	Rtt109 HAT inh
CCNS(=O)(=O)c1ccc(CCC(=O)Nc2cc(Cl)ccc2Oc2ccccc2)cc1	107*	·	1	-37	-5	9
COC(=O)[C@@H]1[C@@H](CO)[C@@H]2Cn3c(ccc(-c4ccncc4)c3=O)[C@@H]2N1Cc1ccccc1F	·	-7	·	·	·	·
CCCCC(CC)CN=C(N)NC(N)=NCCCCCCN=C(N)NC(N)=NCC(CC)CCCC (centres undefined)	·	·	-8	110*	-23	-2
Cc1noc(C)c1S(=O)(=O)N(C)C[C@@H]1OCCCC[C@@H](C)Oc2ccc(NC(=O)c3ccccc3)cc2C(=O)N([C@H](C)CO)C[C@@H]1C	-9[16.7 µM]	11	·	·	·	·
CC(C)CC(COCc1ccc(C(F)(F)F)cc1)N1CCN(C(=O)c2ccc(C(F)(F)F)cc2)CCC1=O (centres undefined)	58*	21	-9	12	-5	-4
CC1CCCCC1N(C)C1CCN(C(=O)CNC(=O)/C=C/c2cccc(Cl)c2)CC1 (centres undefined)	-8	4	13	13	-3	51*
O=C(C1CC1)N1C[C@H]2[C@@H](c3ccccc31)[C@@H](CO)N2C(=O)c1cccc(F)c1	·	11	·	·	·	·
COc1ccc(C(=O)c2sc(Nc3ccccc3)nc2N)cc1	-22	-7	-7	6	25	3
CCCCC1(Cc2cccc([N+](=O)[O-])c2)C(=O)N(c2ccccc2)N(c2ccccc2)C1=O	120*	38	5	-17	-6	0
COc1ccccc1-[n+]1c(C)cc(/C=C2\Sc3ccccc3N2C)cc1C	-9	67*	1	-26	-18	?
C[C@]12CCC3C4(C=CC5(C=C4C(=O)c4ccc(F)c(F)c4)C[C@@H](O)CC[C@]35C)C1CC[C@@]2(O)CN1CCC(C(N)=O)CC1 (some centres undefined)	5[16.7 µM]	12	·	·	·	·
O=C(c1ccccc1)N1C[C@@H]2[C@H](c3ccccc31)[C@H](CO)N2Cc1ccccn1	·	-9	·	·	·	·
C[C@@H]1CCCCO[C@H](CN(C)C(=O)C2CCCCC2)[C@H](C)CN([C@H](C)CO)C(=O)c2cc(NS(=O)(=O)c3cn(C)cn3)ccc2O1	-9[16.7 µM]	0	·	·	·	·
C[C@@H]1CN([C@H](C)CO)C(=O)c2cc(-c3ccc(F)cc3)cnc2O[C@@H]1CN(C)CC1CCCC1	6[16.7 µM]	·	·	·	·	·
CCCNC(=O)Nc1ccc2c(c1)C(=O)N(C)C[C@@H](OC)[C@H](C)CN(C(=O)C1CCC1)[C@@H](C)CO2	·	-13	·	·	·	·
C[C@@H]1CN([C@H](C)CO)S(=O)(=O)c2ccc(-c3ccc(C#N)cc3)cc2O[C@H]1CN(C)Cc1ccccn1	-102[16.7 µM]	65*	·	·	·	·
CC(C)C(=O)Nc1nc(-c2ccc(S(=O)(=O)N3CCOCC3)cc2)cs1	21	2	10	-4	-4	-19
CCOC(=O)Nc1ccc2c(c1)N(C(=O)CCN1CCOCC1)c1ccccc1S2=O (centres undefined)	27	106*	10	8	-10	-4
Cc1ccc2c(c1)NC(=O)[C@@]1(C)[C@@H](c3ccccc3)[C@H]3COc4ccccc4[C@@H]3N1C2=O	-54	17	-4	19	36*	3
CCCNC(=O)C[C@@H]1C[C@@H]2c3cc(NC(=O)c4ccc5c(c4)OCO5)ccc3O[C@@H]2[C@@H](CO)O1	·	-6	·	·	·	·
CCCN(C)C[C@@H]1OCCCC[C@@H](C)Oc2ccc(NC(=O)NC(C)C)cc2C(=O)N([C@@H](C)CO)C[C@@H]1C	-9[16.7 µM]	-5	·	·	·	·
OC(CNCC(c1ccc(Cl)cc1Cl)c1c[nH]c2ccccc12)c1ccccc1 (centres undefined)	37	93*	-1	·	-17	12
COC(=O)[C@H]1[C@@H](O)[C@@]2(O)c3c(OC)cc(OC)cc3O[C@@]2(c2ccc(OC)cc2)[C@@H]1c1ccc(F)cc1	27	98*	·	·	·	·
Cn1nc(C(F)(F)F)c(/C=N/OC(=O)c2ccccc2)c1SCc1ccccc1Cl	?	·	-10	·	55*	0
C[C@H]1CN([C@@H](C)CO)C(=O)c2cc(-c3ccc(C#N)cc3)cnc2O[C@@H]1CN(C)CC1CCCCC1	21[16.7 µM]	2	·	·	·	·
CC(=O)N1[C@@H](CO)[C@@H](c2ccccc2)C12CN(C(=O)c1ccccn1)C2	·	-21	·	·	·	·
CCCNC(=O)C[C@H]1CC[C@H]2[C@H](COc3ccc(NC(=O)Nc4ccccc4)cc3C(=O)N2C)O1	10[16.7 µM]	9	·	·	·	·
O=C(Nc1ccc(F)cc1)N1CC(=O)N2[C@@H](CO)[C@H](c3ccc(-c4ccc(F)cc4)cc3)[C@@H]2C1	·	101*	·	·	·	·
Cc1noc(C)c1NC(=O)N(C)C[C@@H]1Oc2ccc(NC(=O)CCCCCC(=O)Nc3ccccc3N)cc2C(=O)N([C@H](C)CO)C[C@H]1C	·	-23	·	·	·	·
